Our source for the MIC, DNA cleavage conc (gyrase) and ED50 values is ChEMBL document CHEMBL1124270, “Quinolone antibacterial agents. Synthesis and structure-activity relationships of 8-substituted quinoline-3-carboxylic acids and 1,8-naphthyridine-3-carboxylic acids” (1988).

Common to all, as to format: functional
The subject of one assay is Klebsiella pneumoniae. The assay is described as follows: Minimum inhibitory concentration against Klebsiella pneumoniae MGH-2 in vitro.
Assay [1] concerns Escherichia coli. The assay is described as follows: Minimum concentration needed to produce linear DNA at an intensity relative to oxolinic at 10 ug/mL in Escherichia coli H560 in vitro. The essentials: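 DNA gyrase cleavage test, run as previously described: end point is the lowest drug level (µg/mL) that yields linear DNA at a band intensity matching oxolinic acid at 10 µg/mL. Values come from duplicate or triplicate experiments and are stated as accurate to ±50%.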

Assay [2] has as its system Staphylococcus aureus. In words: Minimum inhibitory concentration against Staphylococcus aureus H228 in vitro.
For assay [3], the system named is Escherichia coli. The assay is described as follows: Minimum inhibitory concentration against Escherichia coli H560 in vitro.
Assay [4] has as its system Staphylococcus aureus. The assay is described as follows: Minimum inhibitory concentration against Staphylococcus aureus UC-76 in vitro.
Assay [5] has as its system Escherichia coli. In words: Minimum inhibitory concentration against Escherichia coli vogel in vitro.
The next assay has as its system Streptococcus pneumoniae. The assay is described as follows: Minimum inhibitory concentration against Streptococcus pneumoniae SV-1 in vitro.
In a further assay the test system is Streptococcus pyogenes. In words: Minimum inhibitory concentration against Streptococcus pyogenes C203 in vitro.
For a further assay, the system named is Providencia rettgeri. In words: Minimum inhibitory concentration against Providencia rettgeri H1771 in vitro.
Another assay concerns Enterobacter cloacae. The assay is described as follows: Minimum inhibitory concentration against Enterobacter cloacae HA 2646 in vitro.
Another assay concerns Enterococcus faecalis. The assay is described as follows: Minimum inhibitory concentration against Streptococcus faecalis MGH-2 in vitro.
In the next assay the test system is Pseudomonas aeruginosa. The assay is described as follows: Minimum inhibitory concentration against Pseudomonas aeruginosa UI-18 in vitro.
The test system of another assay is Mus musculus. The assay is described as follows: In vivo potency against Escherichia coli vogel using mouse protection assay when given perorally. Particulars: po, read-out: PD50.

SMILES strings stand for the structures. In brackets after ≈: the same amount, converted by molar mass.

In the case of `CNCC1CCN(c2c(F)cc3c(=O)c(C(=O)O)cn4c3c2OCC4C)C1` (centres undefined), the MIC (commonly the smallest concentration in the dilution series that meets the test's criterion for growth inhibition) in the assay on Klebsiella pneumoniae is 0.4 µg/mL (≈ 1.07 µM); against Staphylococcus aureus [2], 0.4 µg/mL (≈ 1.07 µM); in the assay on Escherichia coli [3] it was 0.2 µg/mL (≈ 0.533 µM); against Staphylococcus aureus [4], 0.025 µg/mL (≈ 0.0666 µM); with Escherichia coli [5] it was 0.2 µg/mL (≈ 0.533 µM); with Streptococcus pneumoniae, 0.1 µg/mL (≈ 0.266 µM). Moreover, the MIC in the assay with Streptococcus pyogenes came out at 0.05 µg/mL (≈ 0.133 µM); in the assay with Providencia rettgeri, 3.1 µg/mL (≈ 8.26 µM); in the assay on Enterobacter cloacae, 0.4 µg/mL (≈ 1.07 µM); in the assay with Enterococcus faecalis, 0.1 µg/mL (≈ 0.266 µM); against Pseudomonas aeruginosa it was 1.6 µg/mL (≈ 4.26 µM). This compound also showed a DNA cleavage conc (gyrase) with Escherichia coli [1] of 1 µg/mL.
As for `CCNCC1CCN(c2c(F)cc3c(=O)c(C(=O)O)cn(C4CC4)c3c2Cl)C1` (centres undefined), the MIC came to 0.1 µg/mL (≈ 0.245 µM) with Klebsiella pneumoniae; 0.013 µg/mL (≈ 0.0319 µM) with Staphylococcus aureus [2]; 0.025 µg/mL (≈ 0.0613 µM) with Escherichia coli [3]; 0.003 µg/mL (≈ 0.00736 µM) with Staphylococcus aureus [4]; 0.05 µg/mL (≈ 0.123 µM) against Escherichia coli [5]; 0.003 µg/mL (≈ 0.00736 µM) against Streptococcus pneumoniae. For the same compound, the minimal inhibitory concentration (MIC) in the assay with Streptococcus pyogenes amounted to 0.006 µg/mL (≈ 0.0147 µM); against Providencia rettgeri, 0.2 µg/mL (≈ 0.49 µM); against Enterobacter cloacae it was 0.05 µg/mL (≈ 0.123 µM); with Enterococcus faecalis it was 0.013 µg/mL (≈ 0.0319 µM); with Pseudomonas aeruginosa it was 0.8 µg/mL (≈ 1.96 µM). In addition, the DNA cleavage conc (gyrase) with Escherichia coli [1] was 0.1 µg/mL.
Regarding `CC1COc2c(N3CCC(CN(C)C)C3)c(F)cc3c(=O)c(C(=O)O)cn1c23.Cl` (centres undefined), the MIC against Klebsiella pneumoniae is 0.4 µg/mL; in the assay on Staphylococcus aureus [2], 0.2 µg/mL; in the assay with Escherichia coli [3] it was 0.2 µg/mL; against Staphylococcus aureus [4], 0.05 µg/mL; with Escherichia coli [5], 0.2 µg/mL; against Streptococcus pneumoniae it was 0.05 µg/mL. Moreover, the MIC worked out at 0.05 µg/mL against Streptococcus pyogenes; 0.8 µg/mL in the assay with Providencia rettgeri; 0.4 µg/mL against Enterobacter cloacae; 0.4 µg/mL in the assay on Enterococcus faecalis; 3.1 µg/mL with Pseudomonas aeruginosa. Moreover, the DNA cleavage conc (gyrase) in the assay with Escherichia coli [1] came out at 1 µg/mL.
For the compound `CCNCC1CCN(c2cc3c(cc2F)c(=O)c(C(=O)O)cn3C2CC2)C1.Cl` (centres undefined), the MIC against Klebsiella pneumoniae is 0.2 µg/mL; with Staphylococcus aureus [2], 0.4 µg/mL; against Escherichia coli [3] it was 0.05 µg/mL; with Staphylococcus aureus [4], 0.013 µg/mL; in the assay on Escherichia coli [5], 0.2 µg/mL; against Streptococcus pneumoniae, 0.2 µg/mL. The minimum inhibitory concentration (MIC) in the assay with Streptococcus pyogenes was determined as 0.05 µg/mL; in the assay on Providencia rettgeri, 0.8 µg/mL; with Enterobacter cloacae, 0.4 µg/mL; with Enterococcus faecalis it was 0.2 µg/mL; against Pseudomonas aeruginosa, 1.6 µg/mL. This compound returned a DNA cleavage conc (gyrase) in the assay with Escherichia coli [1] of 1 µg/mL. Further, the ED50 with Mus musculus worked out at 35 mg/kg.
For `CCNCC1CCN(c2c(F)cc3c(=O)c(C(=O)O)cn(C4CC4)c3c2N)C1.Cl.Cl` (centres undefined), the MIC in the assay on Klebsiella pneumoniae is 0.8 µg/mL; in the assay with Staphylococcus aureus [2], 0.8 µg/mL; against Escherichia coli [3], 0.8 µg/mL; in the assay with Staphylococcus aureus [4] it was 0.05 µg/mL; against Escherichia coli [5] it was 0.4 µg/mL; against Streptococcus pneumoniae, 0.4 µg/mL. Moreover, the MIC against Streptococcus pyogenes was determined as 0.2 µg/mL; in the assay on Providencia rettgeri it was 1.6 µg/mL; in the assay on Enterobacter cloacae, 0.4 µg/mL; with Enterococcus faecalis, 0.2 µg/mL; in the assay with Pseudomonas aeruginosa, 3.1 µg/mL. This compound also displayed a DNA cleavage conc (gyrase) in the assay on Escherichia coli [1] of 2.5 µg/mL.
For the compound `CNCC1CCN(c2c(F)cc3c(=O)c(C(=O)O)cn(C4CC4)c3c2N)C1.Cl` (centres undefined), the MIC turned out to be 3.1 µg/mL in the assay with Klebsiella pneumoniae; 1.6 µg/mL in the assay with Staphylococcus aureus [2]; 1.6 µg/mL against Escherichia coli [3]; 0.2 µg/mL in the assay with Staphylococcus aureus [4]; 0.8 µg/mL in the assay on Escherichia coli [5]; 1.6 µg/mL against Streptococcus pneumoniae. Further, the MIC in the assay with Streptococcus pyogenes was 0.4 µg/mL; in the assay with Providencia rettgeri, 6.3 µg/mL; in the assay with Enterobacter cloacae, 3.1 µg/mL; against Enterococcus faecalis, 1.6 µg/mL; with Pseudomonas aeruginosa it was 6.3 µg/mL. In addition, the DNA cleavage conc (gyrase) in the assay on Escherichia coli [1] was determined as 5 µg/mL.
For `CCNCC1CCN(c2c(F)cc3c(=O)c(C(=O)O)cn(C4CC4)c3c2[N+](=O)[O-])C1.Cl` (centres undefined), the MIC amounted to 0.8 µg/mL against Klebsiella pneumoniae; 0.4 µg/mL in the assay with Staphylococcus aureus [2]; 0.4 µg/mL in the assay with Escherichia coli [3]; 0.1 µg/mL in the assay with Staphylococcus aureus [4]; 0.4 µg/mL in the assay on Escherichia coli [5]; 0.1 µg/mL in the assay with Streptococcus pneumoniae. Also, the MIC in the assay with Streptococcus pyogenes was 0.2 µg/mL; in the assay with Providencia rettgeri, 1.6 µg/mL; with Enterobacter cloacae, 0.4 µg/mL; against Enterococcus faecalis, 0.4 µg/mL; in the assay on Pseudomonas aeruginosa, 6.3 µg/mL.
